Experimental data as given in ChEMBL document CHEMBL3774312, “5-Substituted 3-isopropyl-7-[4-(2-pyridyl)benzyl]amino-1(2)H-pyrazolo[4,3-d]pyrimidines with anti-proliferative activity as potent and selective inhibitors of cyclin-dependent kinases” (Eur J Med Chem, 2016).
Activity calls are given as the source filed them. No cut-off for these calls is given here.

Legend:
[1] = Cytotoxicity against human G361 cells assessed as reduction in cell viability after 72 hrs by calcein AM staining based fluorescence assay; format: functional; conditions: G-361, 72 h
Summary of the method: (§1)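 Cells were grown in DMEM with 10% FBS, penicillin and streptomycin at 37 °C in 5% CO2. Three doses were tested in triplicate for 72 h.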

[2] = biological target: Cyclin-dependent kinase 5 (Homo sapiens, UniProt Q00535); assay: Inhibition of CDK5 (unknown origin) using histone H1 as substrate in presence of [gamma33P]-ATP
Sequence of Cyclin-dependent kinase 5 (Q00535 whole entry): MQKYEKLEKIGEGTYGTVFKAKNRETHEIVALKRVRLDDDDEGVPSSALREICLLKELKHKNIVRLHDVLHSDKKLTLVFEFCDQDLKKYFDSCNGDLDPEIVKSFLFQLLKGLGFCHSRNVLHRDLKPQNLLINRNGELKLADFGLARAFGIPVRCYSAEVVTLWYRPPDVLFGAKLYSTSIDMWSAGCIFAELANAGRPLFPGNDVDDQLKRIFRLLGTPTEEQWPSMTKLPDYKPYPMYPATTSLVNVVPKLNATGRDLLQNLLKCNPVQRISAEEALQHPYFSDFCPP

[3] = (§2) Cytotoxicity against human HCT116 cells assessed as reduction in cell viability after 72 hrs by calcein AM staining based fluorescence assay; format: functional; conditions: HCT-116, 72 h
Summary of the method: (§3)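 Cells were grown in DMEM with 10% FBS, penicillin and streptomycin at 37 °C in 5% CO2. Three doses were tested in triplicate for 72 h. Live cells were read by Calcein AM fluorescence at 485/538 nm.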

MCF7 [4] = assay: Cytotoxicity against human MCF7 cells assessed as reduction in cell viability after 72 hrs by calcein AM staining based fluorescence assay; format: functional; conditions: for IC50: MCF7, 72 h; summary of the method: as §1
K562 = assay: Cytotoxicity against human K562 cells assessed as reduction in cell viability after 72 hrs by calcein AM staining based fluorescence assay; format: functional; conditions: K562, 72 h; summary of the method: as §1
[5] = biological target: Cyclin-dependent kinase 2/cyclin E1 (Homo sapiens, UniProt P24941); assay: Inhibition of CDK2/Cyclin E (unknown origin) expressed in sf9 cells using histone H1 as substrate in presence of [gamma33P]-ATP; format: cell-based
G-361 [6] = assay: Induction of apoptosis in human G361 cells assessed as caspase7 activation using Ac-DEVD-AMC as substrate at 5 times IC50 preincubated for 24 hrs followed by substrate addition measured after 3 hrs by fluorescence assay; format: functional, cell-based
[7] = biological target: Cyclin-dependent kinase 2 (Homo sapiens) (UniProt P24941); assay: Inhibition of CDK2 in human G361 cells assessed as reduction in phosphorylation of RNA polymerase 2 at C-terminus at 0.75 uM incubated for 0.5 to 24 hrs by immunoblotting analysis; format: cell-based; conditions: G-361
Summary of the method: (§4)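 Treated G361 cells were lysed in Laemmli buffer, run on SDS-PAGE and blotted to nitrocellulose. Blots were probed overnight with antibodies to RNA polymerase II phosphorylated at S5 and S2, and to total RNA polymerase II (ARNA-3). Peroxidase secondaries were then applied and signal was detected by ECL with a CCD camera.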

G-361 [8] = assay: Induction of apoptosis in human G361 cells assessed as caspase7 activation using Ac-DEVD-AMC as substrate at IC50 preincubated for 24 hrs followed by substrate addition measured after 3 hrs by fluorescence assay; format: functional, cell-based
G-361 [9] = assay: Induction of apoptosis in human G361 cells assessed as caspase3 activation using Ac-DEVD-AMC as substrate at IC50 preincubated for 24 hrs followed by substrate addition measured after 3 hrs by fluorescence assay; format: functional, cell-based
[10] = biological target: Cyclin-dependent kinase 2 (Homo sapiens) (UniProt P24941); assay: Inhibition of CDK2 in human G361 cells assessed as reduction in phosphorylation of RNA polymerase 2 at C-terminus at 0.075 to 0.75 uM incubated for 24 hrs by immunoblotting analysis; format: cell-based; conditions: G-361; summary of the method: as §4
G-361 [11] = assay: Induction of apoptosis in human G361 cells assessed as caspase3 activation using Ac-DEVD-AMC as substrate at 5 times IC50 preincubated for 24 hrs followed by substrate addition measured after 3 hrs by fluorescence assay; format: functional, cell-based
[12] = biological target: Cyclin-dependent kinase 2 (Homo sapiens) (UniProt P24941); assay: Inhibition of CDK2 in human G361 cells assessed as reduction in phosphorylation of RNA polymerase 2 at C-terminus at 1.5 to 15 uM incubated for 24 hrs by immunoblotting analysis; format: cell-based; conditions: G-361; summary of the method: as §4
[13] = biological target: Cyclin-dependent kinase 2 (Homo sapiens) (UniProt P24941); assay: Inhibition of CDK2 in human G361 cells assessed as reduction in phosphorylation of RNA polymerase 2 at C-terminus at 15 uM incubated for 0.5 to 24 hrs by immunoblotting analysis; format: cell-based; conditions: G-361; summary of the method: as §4
MCF7 [14] = assay: Cell cycle arrest in BrdU pulse-labelled human MCF7 cells assessed as accumulation at late G2/M phase at 8 to […] after 24 hrs by propidium iodide staining based flow cytometry; format: functional
MCF7 [15] = assay: Cell cycle arrest in BrdU pulse-labelled human MCF7 cells assessed as accumulation at late S phase at 8 to […] after 24 hrs by propidium iodide staining based flow cytometry; format: functional
MCF7 [16] = assay: Cell cycle arrest in BrdU pulse-labelled human MCF7 cells assessed as decrease in cells at S phase at 8 to […] after 24 hrs by propidium iodide staining based flow cytometry; format: functional
HCT-116 = assay: as §2; format: functional; summary of the method: as §3
MCF7 [17] = assay: Cell cycle arrest in BrdU pulse-labelled human MCF7 cells assessed as accumulation at subG1 phase at 8 to […] after 24 hrs by propidium iodide staining based flow cytometry; format: functional
[18] = biological target: Cyclin-dependent kinase 2 (Homo sapiens) (UniProt P24941); assay: Inhibition of CDK2 in human G361 cells assessed as reduction in phosphorylation of RNA polymerase 2 at C-terminus at 2.4 to 24 uM incubated for 24 hrs by immunoblotting analysis; format: cell-based; conditions: G-361; summary of the method: as §4
[19] = biological target: Cyclin-dependent kinase 2 (Homo sapiens) (UniProt P24941); assay: Inhibition of CDK2 in human G361 cells assessed as reduction in phosphorylation of RNA polymerase 2 at C-terminus at 1 uM incubated for 0.5 to 24 hrs by immunoblotting analysis; format: cell-based; conditions: G-361; summary of the method: as §4
MCF7 [20] = assay: Cell cycle arrest in BrdU pulse-labelled human MCF7 cells assessed as accumulation at late G2/M phase at 8 to 250 nM after 24 hrs by propidium iodide staining based flow cytometry; format: functional
MCF7 [21] = assay: Cell cycle arrest in BrdU pulse-labelled human MCF7 cells assessed as accumulation at late S phase at 8 to 250 nM after 24 hrs by propidium iodide staining based flow cytometry; format: functional
MCF7 [22] = assay: Cell cycle arrest in BrdU pulse-labelled human MCF7 cells assessed as accumulation at subG1 phase at 8 to 250 nM after 24 hrs by propidium iodide staining based flow cytometry; format: functional
MCF7 [23] = assay: Cell cycle arrest in BrdU pulse-labelled human MCF7 cells assessed as decrease in cells at S phase at 8 to 250 nM after 24 hrs by propidium iodide staining based flow cytometry; format: functional

| Structure (SMILES) | IC50 [1] [nM] | IC50 [2] [nM] | IC50 [3] [nM] | IC50 (MCF7 [4]) [nM] | IC50 (K562) [nM] | IC50 [5] [nM] | further results |
| --- | --- | --- | --- | --- | --- | --- | --- |
| CC(C)c1n[nH]c2c(NCc3ccc(-c4ccccn4)cc3)nc(NCc3ccc(-c4ccccn4)cc3)nc12 | 3610 | 3600 | 7320 | 2380 | 2540 | 1450 | – |
| CC(C)c1n[nH]c2c(NCc3ccc(-c4ccccn4)cc3)nc(NCC(C)(C)O)nc12 | 48 | – | 85 | 24 | 29 | 9 | Activity (G-361 [6]): Active; inhibition [7]: Active; Activity (G-361 [8]): Active; Activity (G-361 [9]): Active; inhibition [10]: Active; Activity (G-361 [11]): Active |
| CC(C)c1n[nH]c2c(NCc3ccc(-c4ccccn4)cc3)nc(NCC(O)CO)nc12 (configuration not stated) | 72 | 21 | 87 | 59 | 47 | 12 | – |
| CC(C)c1n[nH]c2c(NCc3ccc(-c4ccccn4)cc3)nc(N[C@H]3CC[C@H](N)CC3)nc12 | 745 | – | 720 | 474 | 593 | 96 | Activity (G-361 [6]): Active; inhibition [12]: Active; Activity (G-361 [8]): Active; Activity (G-361 [9]): Active; inhibition [13]: Active; Activity (G-361 [11]): Active |
| CCC(CO)Nc1nc(NCc2ccc(-c3ccccn3)cc2)c2[nH]nc(C(C)C)c2n1 (configuration not stated) | 67 | – | 110 | 53 | – | 54 | Activity (MCF7 [14]): Active; Activity (MCF7 [15]): Active; Activity (MCF7 [16]): Active; Activity (HCT-116): Dose-dependent effect; Activity (MCF7 [17]): Active; Activity (MCF7 [4]): Dose-dependent effect |
| CC(C)c1n[nH]c2c(NCc3ccc(-c4ccccn4)cc3)nc(NCCN(C)C)nc12 | 640 | – | 390 | 225 | 125 | 467 | – |
| CC(C)c1n[nH]c2c(NCc3ccc(-c4ccccn4)cc3)nc(NCCN)nc12 | 230 | 8 | 227 | 62 | 63 | 18 | – |
| CC(C)c1n[nH]c2c(NCc3ccc(-c4ccccn4)cc3)nc(NCCO)nc12 | 39 | 49 | 27 | 51 | 38 | 31 | – |
| CC(C)c1n[nH]c2c(NCc3ccc(-c4ccccn4)cc3)nc(N3CCCCC3CCO)nc12 (configuration not stated) | 204 | 37 | 142 | 133 | 165 | 24 | – |
| CC(C)c1n[nH]c2c(NCc3ccc(-c4ccccn4)cc3)nc(N3CCSCC3)nc12 | 873 | – | 940 | 530 | 589 | 61 | – |
| CC[C@H](CO)Nc1nc(NCc2ccccc2)c2[nH]nc(C(C)C)c2n1 | – | – | – | – | – | – | inhibition [18]: Active |
| CC[C@H](CO)Nc1nc(NCc2ccc(-c3ccccn3)cc2)c2ncn(C(C)C)c2n1 | 503 | – | 350 | 160 | 175 | – | – |
| CC[C@H](CO)Nc1nc(NCc2ccccc2)c2ncn(C(C)C)c2n1 [SELICICLIB] | – | – | 14400 | 12200 | – | – | – |
| CC(C)c1n[nH]c2c(NCc3ccc(-c4ccccn4)cc3)nc(S(C)(=O)=O)nc12 | 793 | – | 1140 | 460 | 640 | 70 | – |
| CSc1nc(NCc2ccc(-c3ccccn3)cc2)c2[nH]nc(C(C)C)c2n1 | 1400 | – | 2800 | 819 | 778 | 48 | – |
| CC(C)c1n[nH]c2c(NCc3ccc(-c4ccccn4)cc3)nc(N[C@@H]3CCCC[C@H]3N)nc12 (relative stereo) | 477 | 44 | 427 | 295 | 175 | 46 | – |
| CC(C)c1n[nH]c2c(NCc3ccc(-c4ccccn4)cc3)nc(N3CCN(CCO)CC3)nc12 | 181 | – | 350 | 195 | 145 | 132 | – |
| CC(C)c1n[nH]c2c(NCc3ccc(-c4ccccn4)cc3)nc(N3CCOCC3)nc12 | 197 | – | 270 | 163 | 110 | 18 | Activity (G-361 [6]): Active; inhibition [19]: Active; Activity (G-361 [8]): inactive; Activity (G-361 [9]): inactive; Activity (G-361 [11]): Active |
| CC(C)c1n[nH]c2c(NCc3ccc(-c4ccccn4)cc3)nc(N3CCNCC3)nc12 | 64 | – | 88 | 21 | 17 | 50 | – |
| CC(C)c1n[nH]c2c(NCc3ccc(-c4ccccn4)cc3)nc(NCC(O)CN)nc12 (configuration not stated) | 1020 | 17 | 781 | 310 | 700 | 51 | Activity (MCF7 [20]): Active; Activity (MCF7 [21]): Active; Activity (HCT-116): Dose-dependent effect; Activity (MCF7 [4]): Dose-dependent effect; Activity (MCF7 [22]): Active; Activity (MCF7 [23]): Active |
